One compound from ChEMBL document CHEMBL2331221, “Potent elastase inhibitors from cyanobacteria: structural basis and mechanisms mediating cytoprotective and anti-inflammatory effects in bronchial epithelial cells” (J Med Chem, 2013) can be followed below.

Activity calls are given as the source filed them. No cut-off for these calls is given here.

Usually IC50 stands for the point on the concentration scale where inhibition reaches its midpoint. Higher therefore signals a need for much substance. As usually defined, the pIC50 is the IC50 on a negative log10 scale, so that one unit is a factor of ten.

The target of test [1] is Cathepsin S (Homo sapiens) (UniProt P25774). Briefly: Inhibition of Cathepsin S (unknown origin) using Z-FR-AMC substrate assessed as residual activity at 10 uM incubated for 15 mins prior to substrate addition measured for 2 hrs. In outline: (§1)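 Protease panel screen: enzyme and test inhibitor preincubated 15 min in the enzyme's reaction buffer, then substrate added. Reaction followed for 2 h, and activity was taken from the initial linear portion of the progress-curve slope. Enzyme, substrate, buffer and detection conditions for each target are given only in the paper's supporting table.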

The target of test [2] is Coagulation factor XI (Homo sapiens, UniProt P03951). Briefly: Inhibition of Factor-11a (unknown origin) using (Boc-Glu(OBzl)-Ala-Arg)-MCA substrate incubated for 15 mins prior to substrate addition measured for 2 hrs. In a few lines:
as §1

Test [3] has as its target Kallikrein-13 (Homo sapiens) (UniProt Q9UKR3). Briefly: Inhibition of Kallikrein-13 (unknown origin) using VPR-AMC substrate assessed as residual activity at 10 uM incubated for 15 mins prior to substrate addition measured for 2 hrs. In a few lines:
as §1

The target in test [4] is Stromelysin-2 (Homo sapiens) (UniProt P09238). Briefly: Inhibition of MMP10 (unknown origin) using (5-FAM/QXLTM) FRET peptide substrate assessed as residual activity at 10 uM incubated for 15 mins prior to substrate addition measured for 2 hrs. In outline:
as §1

In test [5] the target is Kallikrein-8 (Homo sapiens) (UniProt O60259). The test is described as follows: Inhibition of Kallikrein-8 (unknown origin) using VPR-AMC substrate assessed as residual activity at 10 uM incubated for 15 mins prior to substrate addition measured for 2 hrs. In outline: as §1
Test [6] is described as follows: Inhibition of Thrombin alpha (unknown origin) using H-D-CHA -Ala-Arg-AMC.2AcOH substrate incubated for 15 mins prior to substrate addition measured for 2 hrs. Further details: species or system Homo sapiens. In a few lines: (§2)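 Protease panel screen: enzyme and inhibitor preincubated 15 min in reaction buffer, then substrate added; reaction followed for 2 h and the initial linear part of the progress curve used for activity. Enzyme, substrate, buffer and detection details are given only in a supporting table.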

Test [7] in a line: Inhibition of Proteinase K (unknown origin) using H-D-CHA -Ala-Arg-AMC.2AcOH substrate incubated for 15 mins prior to substrate addition measured for 2 hrs. On the set-up: species or system Homo sapiens. In a few lines: as §2
For test [8], the species on record is Homo sapiens. The test is described as follows: Inhibition of Thrombin alpha (unknown origin) using H-D-CHA -Ala-Arg-AMC.2AcOH substrate assessed as residual activity at 10 uM incubated for 15 mins prior to substrate addition measured for 2 hrs. In a few lines:
as §2

The target of test [9] is T1, Neutrophil elastase (Homo sapiens) (UniProt P08246).
T1 sequence (whole entry): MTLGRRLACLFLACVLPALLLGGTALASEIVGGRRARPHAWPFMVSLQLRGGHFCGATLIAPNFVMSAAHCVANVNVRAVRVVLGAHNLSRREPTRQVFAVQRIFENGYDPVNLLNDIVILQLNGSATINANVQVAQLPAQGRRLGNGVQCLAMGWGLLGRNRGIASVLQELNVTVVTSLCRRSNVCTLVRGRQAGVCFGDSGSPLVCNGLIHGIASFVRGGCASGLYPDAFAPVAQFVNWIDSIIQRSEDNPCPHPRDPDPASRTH
Conditions: 10 uM.

Test [10] deals with Chymase (Homo sapiens) (UniProt P23946). Briefly: Inhibition of Chymase (unknown origin) using Suc-AAPF-AMC substrate assessed as residual activity at 10 uM incubated for 15 mins prior to substrate addition measured for 2 hrs. In outline: as §1
Test [11] has as its target T1, Neutrophil elastase (Homo sapiens). The settings on record: BEAS2B, 10 uM.
The target in test [12] is Coagulation factor X (Homo sapiens) (UniProt P00742). The test is described as follows: Inhibition of Factor-10a (unknown origin) using CH3SO2-D-CHA-Gly-Arg-AMC-AcOH substrate assessed as residual activity at 10 uM incubated for 15 mins prior to substrate addition measured for 2 hrs. In a few lines: as §1
Test [13] deals with T1, Neutrophil elastase (Homo sapiens). Conditions: 10 uM. This is another data set of the same source.
Test [14] deals with 72 kDa type IV collagenase (Homo sapiens) (UniProt P08253). The test is described as follows: Inhibition of MMP2 (unknown origin) using (5-FAM/QXLTM) FRET peptide substrate assessed as residual activity at 10 uM incubated for 15 mins prior to substrate addition measured for 2 hrs. In a few lines: as §1
The target of test [15] is T1, Neutrophil elastase (Homo sapiens). The settings on record: 10 uM. The source holds these as a separate data set.
Test [16] addresses Disintegrin and metalloproteinase domain-containing protein 10 (Homo sapiens) (UniProt O14672). The test is described as follows: Inhibition of ADAM10 (unknown origin) using MCA-PLAQAV-Dpa-RSSSR-[…] substrate assessed as residual activity at 10 uM incubated for 15 mins prior to substrate addition measured for 2 hrs. In a few lines: as §1
Test [17] concerns the target Cathepsin G (Homo sapiens, UniProt P08311). Briefly: Inhibition of Cathepsin G (unknown origin) using Suc-AAPF-AMC substrate incubated for 15 mins prior to substrate addition measured for 2 hrs. In outline: as §1
Test [18] concerns Hepacivirus hominis. Briefly: Inhibition of Hepatitis C virus NS3/4A protease using Anaspec EnzoLyte substrate assessed as residual activity at 10 uM incubated for 15 mins prior to substrate addition measured for 2 hrs. In outline: as §1
In test [19] the target is Disintegrin and metalloproteinase domain-containing protein 9 (Homo sapiens) (UniProt Q13443). Briefly: Inhibition of ADAM9 (unknown origin) using MCA-PLAQAV-Dpa-RSSSR-[…] substrate assessed as residual activity at 10 uM incubated for 15 mins prior to substrate addition measured for 2 hrs. In outline: as §1
Test [20] has as its target Plasminogen (Homo sapiens) (UniProt P00747). The test is described as follows: Inhibition of Plasmin (unknown origin) using H-D-CHA -Ala-Arg-AMC.2AcOH substrate assessed as residual activity at 10 uM incubated for 15 mins prior to substrate addition measured for 2 hrs. In a few lines:
as §2

Test [21] concerns the target Tryptase beta-2 (Homo sapiens) (UniProt P20231). The test is described as follows: Inhibition of Tryptase beta2 (unknown origin) using Z-GPR-AMC substrate assessed as residual activity at 10 uM incubated for 15 mins prior to substrate addition measured for 2 hrs.

Sequence of Disintegrin and metalloproteinase domain-containing protein 9 (Homo sapiens) (Q13443 whole entry, the tested form may be a part): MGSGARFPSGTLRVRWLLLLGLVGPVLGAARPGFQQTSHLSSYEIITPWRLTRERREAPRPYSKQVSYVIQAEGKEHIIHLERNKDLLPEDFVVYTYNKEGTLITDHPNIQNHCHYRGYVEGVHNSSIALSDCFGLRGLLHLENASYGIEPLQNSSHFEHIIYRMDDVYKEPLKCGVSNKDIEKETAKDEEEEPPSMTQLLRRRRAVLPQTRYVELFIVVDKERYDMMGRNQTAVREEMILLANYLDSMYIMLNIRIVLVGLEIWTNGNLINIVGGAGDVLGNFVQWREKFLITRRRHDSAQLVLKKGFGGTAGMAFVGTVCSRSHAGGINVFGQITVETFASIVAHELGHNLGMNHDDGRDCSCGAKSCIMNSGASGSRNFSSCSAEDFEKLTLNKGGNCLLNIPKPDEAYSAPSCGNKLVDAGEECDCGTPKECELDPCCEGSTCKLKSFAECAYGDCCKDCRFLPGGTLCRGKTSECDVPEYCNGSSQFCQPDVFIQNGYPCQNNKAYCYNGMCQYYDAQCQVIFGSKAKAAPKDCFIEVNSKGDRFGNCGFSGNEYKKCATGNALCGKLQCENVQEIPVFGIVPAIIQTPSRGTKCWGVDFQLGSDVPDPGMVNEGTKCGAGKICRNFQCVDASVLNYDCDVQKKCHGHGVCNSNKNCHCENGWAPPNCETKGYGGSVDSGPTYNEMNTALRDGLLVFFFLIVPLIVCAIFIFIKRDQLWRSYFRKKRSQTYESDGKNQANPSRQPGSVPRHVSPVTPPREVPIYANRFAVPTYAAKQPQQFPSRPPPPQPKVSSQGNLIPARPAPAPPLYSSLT
Sequence of Disintegrin and metalloproteinase domain-containing protein 10 (Homo sapiens) (O14672 whole entry, the tested form may be a part): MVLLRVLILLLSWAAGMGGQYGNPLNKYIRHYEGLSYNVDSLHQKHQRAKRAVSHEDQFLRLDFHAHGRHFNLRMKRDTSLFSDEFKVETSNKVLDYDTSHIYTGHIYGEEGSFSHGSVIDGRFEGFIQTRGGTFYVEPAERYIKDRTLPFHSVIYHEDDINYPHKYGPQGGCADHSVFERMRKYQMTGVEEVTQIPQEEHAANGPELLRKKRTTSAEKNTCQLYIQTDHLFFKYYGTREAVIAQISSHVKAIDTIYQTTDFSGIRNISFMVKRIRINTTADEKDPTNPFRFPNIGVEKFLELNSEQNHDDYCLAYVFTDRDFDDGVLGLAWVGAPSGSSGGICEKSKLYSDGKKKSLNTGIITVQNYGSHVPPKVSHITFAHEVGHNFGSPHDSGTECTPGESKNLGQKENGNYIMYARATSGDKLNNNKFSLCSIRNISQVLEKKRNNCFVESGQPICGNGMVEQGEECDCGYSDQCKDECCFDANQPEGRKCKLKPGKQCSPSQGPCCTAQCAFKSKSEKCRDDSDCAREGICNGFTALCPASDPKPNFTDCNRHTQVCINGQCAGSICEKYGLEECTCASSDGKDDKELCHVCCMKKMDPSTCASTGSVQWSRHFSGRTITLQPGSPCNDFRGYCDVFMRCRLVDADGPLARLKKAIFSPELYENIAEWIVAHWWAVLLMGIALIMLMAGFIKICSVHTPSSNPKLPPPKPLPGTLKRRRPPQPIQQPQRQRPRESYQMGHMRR
Sequence of Plasminogen (Homo sapiens) (P00747 97-580 limits assumed): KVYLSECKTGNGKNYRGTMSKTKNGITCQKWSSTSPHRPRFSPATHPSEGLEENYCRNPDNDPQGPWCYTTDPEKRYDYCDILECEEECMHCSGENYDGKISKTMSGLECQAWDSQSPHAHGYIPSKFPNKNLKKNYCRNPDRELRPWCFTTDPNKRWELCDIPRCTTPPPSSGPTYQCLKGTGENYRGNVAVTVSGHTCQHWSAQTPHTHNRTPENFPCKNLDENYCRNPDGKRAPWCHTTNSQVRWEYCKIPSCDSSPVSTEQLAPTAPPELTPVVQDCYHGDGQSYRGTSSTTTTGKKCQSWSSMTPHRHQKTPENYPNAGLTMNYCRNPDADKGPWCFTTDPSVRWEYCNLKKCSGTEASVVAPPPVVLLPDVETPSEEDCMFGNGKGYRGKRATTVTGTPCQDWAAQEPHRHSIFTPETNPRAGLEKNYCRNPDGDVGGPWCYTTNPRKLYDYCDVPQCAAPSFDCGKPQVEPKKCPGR
Sequence of Plasminogen (Homo sapiens) (P00747 581-810 limits assumed): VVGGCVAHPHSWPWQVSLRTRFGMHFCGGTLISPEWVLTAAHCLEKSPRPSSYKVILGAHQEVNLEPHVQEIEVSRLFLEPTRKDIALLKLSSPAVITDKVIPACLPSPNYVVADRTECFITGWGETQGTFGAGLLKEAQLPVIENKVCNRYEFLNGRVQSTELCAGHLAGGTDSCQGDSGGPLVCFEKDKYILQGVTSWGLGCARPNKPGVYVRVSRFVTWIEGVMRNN
Sequence of Chymase (Homo sapiens) (P23946 whole entry): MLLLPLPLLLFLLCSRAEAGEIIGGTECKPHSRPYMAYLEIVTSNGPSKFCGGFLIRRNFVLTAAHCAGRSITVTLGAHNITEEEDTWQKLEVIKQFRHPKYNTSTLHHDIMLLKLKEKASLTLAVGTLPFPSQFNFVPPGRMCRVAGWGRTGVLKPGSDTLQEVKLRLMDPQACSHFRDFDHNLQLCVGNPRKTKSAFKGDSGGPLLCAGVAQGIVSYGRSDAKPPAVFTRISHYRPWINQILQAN
Sequence of Cathepsin G (P08311 whole entry): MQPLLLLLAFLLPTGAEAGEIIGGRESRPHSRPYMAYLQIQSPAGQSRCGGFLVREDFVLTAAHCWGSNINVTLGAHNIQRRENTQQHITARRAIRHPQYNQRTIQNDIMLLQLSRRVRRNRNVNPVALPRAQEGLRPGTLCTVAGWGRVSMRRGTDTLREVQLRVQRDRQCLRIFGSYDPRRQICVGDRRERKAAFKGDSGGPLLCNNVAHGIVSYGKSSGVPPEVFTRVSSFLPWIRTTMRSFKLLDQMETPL
Sequence of Cathepsin S (Homo sapiens) (P25774 115-331 limits assumed): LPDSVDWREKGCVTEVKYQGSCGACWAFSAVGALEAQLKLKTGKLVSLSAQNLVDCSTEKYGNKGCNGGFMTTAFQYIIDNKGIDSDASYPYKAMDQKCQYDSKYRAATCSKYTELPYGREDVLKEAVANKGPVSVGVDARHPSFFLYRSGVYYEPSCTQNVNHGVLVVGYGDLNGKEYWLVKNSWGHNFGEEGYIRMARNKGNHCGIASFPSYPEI
Sequence of Coagulation factor XI (P03951 19-387 limits assumed): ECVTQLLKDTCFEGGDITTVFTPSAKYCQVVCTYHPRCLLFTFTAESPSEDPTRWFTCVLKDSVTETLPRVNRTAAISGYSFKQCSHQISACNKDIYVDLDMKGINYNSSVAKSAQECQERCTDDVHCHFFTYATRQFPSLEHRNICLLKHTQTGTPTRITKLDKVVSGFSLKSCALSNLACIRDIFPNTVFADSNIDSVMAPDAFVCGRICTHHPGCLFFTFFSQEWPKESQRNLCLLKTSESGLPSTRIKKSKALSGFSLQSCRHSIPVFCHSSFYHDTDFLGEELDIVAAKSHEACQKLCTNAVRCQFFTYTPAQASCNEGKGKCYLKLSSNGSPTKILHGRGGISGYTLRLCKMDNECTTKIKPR
Sequence of Coagulation factor XI (P03951 388-625 limits assumed): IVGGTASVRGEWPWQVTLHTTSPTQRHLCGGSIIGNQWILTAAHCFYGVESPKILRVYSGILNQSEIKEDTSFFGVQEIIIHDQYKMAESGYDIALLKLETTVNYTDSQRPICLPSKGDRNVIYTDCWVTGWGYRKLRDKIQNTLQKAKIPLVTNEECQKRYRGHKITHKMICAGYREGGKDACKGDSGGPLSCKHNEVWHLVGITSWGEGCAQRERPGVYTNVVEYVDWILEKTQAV
Sequence of 72 kDa type IV collagenase (Homo sapiens) (P08253 110-660 limits assumed): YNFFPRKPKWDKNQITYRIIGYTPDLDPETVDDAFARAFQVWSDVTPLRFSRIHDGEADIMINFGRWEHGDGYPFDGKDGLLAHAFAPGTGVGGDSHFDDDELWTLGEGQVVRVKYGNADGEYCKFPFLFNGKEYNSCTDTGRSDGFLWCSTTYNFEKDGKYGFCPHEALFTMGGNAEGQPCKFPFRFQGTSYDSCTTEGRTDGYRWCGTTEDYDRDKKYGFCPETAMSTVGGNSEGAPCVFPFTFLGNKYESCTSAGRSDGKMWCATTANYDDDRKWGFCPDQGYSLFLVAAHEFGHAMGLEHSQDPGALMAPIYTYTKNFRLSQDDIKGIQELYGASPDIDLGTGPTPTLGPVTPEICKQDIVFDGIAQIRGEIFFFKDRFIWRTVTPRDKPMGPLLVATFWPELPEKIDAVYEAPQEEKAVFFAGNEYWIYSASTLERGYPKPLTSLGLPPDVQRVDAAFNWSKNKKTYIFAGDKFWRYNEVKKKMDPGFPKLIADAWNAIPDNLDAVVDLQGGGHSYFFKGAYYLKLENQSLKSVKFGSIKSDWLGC
Sequence of Kallikrein-13 (Homo sapiens) (Q9UKR3 whole entry): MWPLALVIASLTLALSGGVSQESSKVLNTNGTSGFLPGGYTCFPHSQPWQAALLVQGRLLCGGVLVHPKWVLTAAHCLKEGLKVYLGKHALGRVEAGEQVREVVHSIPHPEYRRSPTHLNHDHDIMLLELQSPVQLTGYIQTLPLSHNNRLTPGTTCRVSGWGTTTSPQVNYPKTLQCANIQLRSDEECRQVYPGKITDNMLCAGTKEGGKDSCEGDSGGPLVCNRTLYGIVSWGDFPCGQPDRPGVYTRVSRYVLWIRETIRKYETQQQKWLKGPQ
Sequence of Coagulation factor X (Homo sapiens) (P00742 41-179 limits assumed): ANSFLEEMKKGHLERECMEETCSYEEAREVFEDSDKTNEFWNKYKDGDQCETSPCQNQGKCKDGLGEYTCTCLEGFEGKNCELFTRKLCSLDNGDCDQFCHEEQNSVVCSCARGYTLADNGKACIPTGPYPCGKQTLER
Sequence of Coagulation factor X (Homo sapiens) (P00742 235-488 limits assumed): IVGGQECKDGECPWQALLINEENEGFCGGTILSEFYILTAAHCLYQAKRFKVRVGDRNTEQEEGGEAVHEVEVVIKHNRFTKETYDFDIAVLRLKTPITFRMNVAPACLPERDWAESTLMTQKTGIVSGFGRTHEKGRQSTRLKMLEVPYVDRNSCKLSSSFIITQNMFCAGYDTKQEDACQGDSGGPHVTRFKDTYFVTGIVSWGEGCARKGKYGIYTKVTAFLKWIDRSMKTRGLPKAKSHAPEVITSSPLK

Consider `C/C=C1\NC(=O)[C@@H](NC(=O)[C@@H](NC(=O)[C@@H](COS(=O)(=O)[O-])OC)C(C)C)[C@@H](C)OC(=O)[C@H]([C@H](C)CC)NC(=O)[C@H](Cc2ccccc2)N(C)C(=O)[C@H](Cc2ccccc2)N2C(=O)[C@H](CC[C@H]2O)NC1=O.[Na+]` [Symplostatin 5], for which the Activity in [1] came to 100%; in [3], 100%; in test [4], 100%; in test [5], 50%; in test [8], 100%; in [10], 100%. The Activity in test [12], in [14], in test [16], in test [18], in [19] and in test [20] was 100% each time. Also, the Activity in test [21] turned out to be 100%. In addition, the IC50 in test [2] and in [17] was less than 10 µM in each case. The values for the pIC50 in test [6] and in test [7] were more than 5 and less than 5, respectively. Moreover, the inhibition entry in test [9], in test [11], in [13] and in test [15] was “Active” in each case.
